Legend:
Mus musculus [1] = assay: Antimalarial efficacy against Plasmodium berghei in mice (Mus musculus) when administered intravenously each day for 4 days to five mice (Mus musculus) per dose regimen; format: functional; settings: iv, 96 h
In short: (§1)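 P. berghei-infected mice; four doses (1, 3, 10 and 30 mg/kg) given once daily for four days, five mice per dose regimen, by sc or iv route as per line. ED50 and ED90 derived from the dose–response, reported in mg/kg and µmol/kg.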

Mus musculus [2] = assay: Antimalarial efficacy against Plasmodium berghei in mice (Mus musculus) when administered subcutaneously each day for 4 days to five mice (Mus musculus) per dose regimen; format: functional; settings: sc, 96 h; in short: as §1

Row | Compound | ED50 (Mus musculus [1]) [mg/kg] | ED90 (Mus musculus [1]) [mg/kg] | ED50 (Mus musculus [2]) [mg/kg] | ED90 (Mus musculus [2]) [mg/kg]
1 | CO[C@@H]1O[C@@]2(c3ccc(F)cc3)CC[C@H]3CCCC[C@]31OO2 | 4 | 8 | 4.7 | 8.3
2 | CO[C@@H]1O[C@@]2(c3ccc(C(=O)O)cc3)CC[C@H]3CCCC[C@]31OO2 | 19.5 | 55 | 22.5 | 112
3 | CCO[C@H]1O[C@@H]2O[C@@]3(C)CC[C@H]4[C@H](C)CC[C@@H]([C@H]1C)[C@@]24OO3 [ARTEMOTIL] | 0.46 | – | 0.9 | 1.4
4 | CCN(CC)CCCC(C)Nc1ccnc2cc(Cl)ccc12 (stereo unspecified) [CHLOROQUINE] | 5 | – | 1 | –
5 | CO[C@H]1O[C@@]2(c3ccc(C(=O)O)cc3)CC[C@H]3CCCC[C@]31OO2 | 16.5 | 48 | 10.5 | 19.5
6 | C[C@@H]1[C@H](OCc2ccc(C(=O)O)cc2)O[C@@H]2O[C@@]3(C)CC[C@@H]4[C@@H](C)CC[C@@H]1[C@]24OO3 [ARTELINIC ACID] | 4.3 | 15.5 | 6.6 | 14

Source: ChEMBL document CHEMBL1134589, “Antimalarial simplified 3-aryltrioxanes: synthesis and preclinical efficacy/toxicity testing in rodents” (2001)
